Results taken from ChEMBL document CHEMBL1153549 (Antimicrob Agents Chemother, 2008).
Values after ≈ are worked out from the molar mass of the structure shown. Active and inactive are the calls of the source. No cut-off for these calls is given here.

Key:
Streptococcus pneumoniae [1] = test: Ratio of antibacterial activity against Streptococcus pneumoniae ATCC 49619 in presence of 1 mg/ml pulmonar surfactant and 50 mg/liter Ca2+ to antibacterial against Streptococcus pneumoniae ATCC 49619; assay type: functional
Method in brief: (§1)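 CLSI broth microdilution in cation-adjusted Mueller-Hinton broth combined with checkerboard of drug against pulmonary surfactant up to 1 mg/ml (25-fold dilution of Survanta); 50 mg/liter Ca2+ added for daptomycin only. Ratios of activity with vs without surfactant given as median and range of two separate experiments.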

Streptococcus pneumoniae [2] = test: Antibacterial activity against Streptococcus pneumoniae ATCC 49619 by standard checkerboard method in presence of pulmonar surfactant and 50 mg/liter Ca2+; assay type: functional, organism-based; method in brief: as §1
Staphylococcus aureus [3] = test: Antibacterial activity against methicillin-resistant Staphylococcus aureus ATCC 33591 by standard checkerboard method in presence of pulmonar surfactant and 50 mg/liter Ca2+; assay type: functional, organism-based
Method in brief: (§2)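 Checkerboard combination of antibiotic with pulmonary surfactant (Survanta) by CLSI broth microdilution in cation-adjusted Mueller-Hinton broth. The top surfactant level was 1 mg/ml, a 25-fold dilution of Survanta. For daptomycin, the broth carried 50 mg/liter Ca2+.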

Staphylococcus aureus [4] = test: Ratio of antibacterial activity against methicillin-resistant Staphylococcus aureus ATCC 33591 in presence of 1 mg/ml pulmonar surfactant and 50 mg/liter Ca2+ to antibacterial against methicillin-resistant Staphylococcus aureus ATCC 33591; assay type: functional
Method in brief: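 Broth microdilution in cation-adjusted Mueller-Hinton broth (plus 50 mg/liter Ca2+ for daptomycin), with versus without 1 mg/ml pulmonary surfactant (Survanta). Reported as the median and range of activity ratios from two separate experiments.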

Streptococcus pneumoniae [5] = test: Antibacterial activity against Streptococcus pneumoniae ATCC 49619 by standard checkerboard method in presence of 0.2 to 1 mg/ml pulmonar surfactant; assay type: functional, organism-based; method in brief: as §1
Staphylococcus aureus [6] = test: Antibacterial activity against methicillin-resistant Staphylococcus aureus ATCC 33591 by standard checkerboard method in presence of 0.2 to 1 mg/ml pulmonar surfactant; assay type: functional, organism-based; method in brief: as §2
Staphylococcus aureus [7] = test: Antibacterial activity against methicillin-susceptible Staphylococcus aureus; assay type: functional
Method in brief: (§3)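 MICs by CLSI reference broth microdilution in cation-adjusted Mueller-Hinton broth. For daptomycin testing, the medium was supplemented with 50 mg/liter Ca2+.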

Homo sapiens [8] = test: Toxicity in healthy human at 10 mg/kg/day infused over 1 hr; assay type: organism-based; conditions: in vivo
[9] = Clearance at steady state in healthy human at 10 mg/kg, iv once daily for 3 days measured at 24 after start of infusion; assay type: ADME, organism-based; design: dose 10 mg/kg, route intravenous; conditions: in vivo, read-out: CLss (converted)
Method in brief: (§4)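 Plasma from healthy adults given 10 mg/kg IV over 60 min daily for 3 days, sampled before infusions 1 and 3 and 1, 2, 4, 6, 8, 12, 24 h after the third; validated LC-MS/MS (LLOQ 0.25 μg/ml). Noncompartmental analysis: Cmax, Tmax, Cmin observed; AUC0-24 linear trapezoidal; kel by log-linear regression; t1/2 = 0.693/kel; CL = dose/AUC0-24.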

[10] = Plasma concentration in healthy human undergoing fiber-optic bronchoscopy at 10 mg/kg, iv once daily for 3 days measured at 12 hrs after start of infusion by validated liquid chromatography; assay type: ADME, organism-based; design: dose 10 mg/kg, route intravenous
[11] = Terminal half life in healthy human at 10 mg/kg, iv once daily for 3 days measured at 24 after start of infusion; assay type: ADME, organism-based; design: dose 10 mg/kg, route intravenous; conditions: in vivo, read-out: beta t1/2 (converted); method in brief: as §4
[12] = Mean residence time in healthy human at 10 mg/kg, iv once daily for 3 days measured at 24 after start of infusion; assay type: ADME, organism-based; design: dose 10 mg/kg, route intravenous; conditions: in vivo; method in brief: as §4
[13] = Ratio of drug level in alveolar macrophage to plasma of healthy human undergoing fiber-optic bronchoscopy at 10 mg/kg, iv once daily for 3 days measured at 24 hrs after start of infusion; conditions: alveolar macrophages / plasma
[14] = Drug level in alveolar macrophage of healthy human undergoing fiber-optic bronchoscopy at 10 mg/kg, iv once daily for 3 days measured at 24 after start of infusion by validated liquid chromatography; assay type: ADME, organism-based; design: dose 10 mg/kg, route intravenous; conditions: alveolar macrophages, read-out: Drug uptake
Homo sapiens [15] = test: Plasma protein binding in healthy human undergoing fiber-optic bronchoscopy at 10 mg/kg, iv once daily for 3 days; conditions: read-out: PPB (converted)
Homo sapiens [16] = test: Toxicity in healthy human assessed as pulmonar infection at 10 mg/kg, iv once daily for 3 days; assay type: organism-based; design: dose 10 mg/kg, route intravenous; conditions: in vivo, 72 h
[17] = AUC (0 to 24) in epithelial lining fluid of healthy human at 10 mg/kg, iv once daily for 3 days; assay type: ADME, organism-based; design: time < 24 hr, dose 10 mg/kg, route intravenous; conditions: in vivo, 24 h
Streptococcus pneumoniae [18] = test: Antibacterial activity against Streptococcus pneumoniae
[19] = Drug level in alveolar macrophage of healthy human undergoing fiber-optic bronchoscopy at 10 mg/kg, iv once daily for 3 days measured at 8 hrs after start of infusion by validated liquid chromatography; assay type: ADME, organism-based; design: dose 10 mg/kg, route intravenous; conditions: alveolar macrophages, read-out: Drug uptake
[20] = Drug level in alveolar macrophage of healthy human undergoing fiber-optic bronchoscopy at 10 mg/kg, iv once daily for 3 days measured at 12 after start of infusion by validated liquid chromatography; assay type: ADME, organism-based; design: dose 10 mg/kg, route intravenous; conditions: alveolar macrophages, read-out: Drug uptake
Homo sapiens [21] = test: Toxicity in healthy human at 10 mg/kg, iv once daily for 3 days by clinical laboratory test; assay type: organism-based; design: dose 10 mg/kg, route intravenous; conditions: in vivo, 72 h
Method in brief: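 Safety monitored by physical examinations, electrocardiographs and clinical laboratory tests (hematology, serum chemistry, urinalysis) at screening and specified times during 3 days of 10 mg/kg 1-h IV infusions.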

[22] = Plasma concentration in healthy human undergoing fiber-optic bronchoscopy at 10 mg/kg, iv once daily for 3 days measured at 24 hrs after start of infusion by validated liquid chromatography; assay type: ADME, organism-based; design: dose 10 mg/kg, route intravenous
Mus musculus = test: fAUC (0 to 24) in mouse pneumonia model at 40 mg/kg; assay type: ADME, organism-based; design: dose 40 mg/kg; conditions: in vivo
Homo sapiens [23] = test: Toxicity in healthy human assessed as pulmonar inflammation at 10 mg/kg, iv once daily for 3 days; assay type: organism-based; design: dose 10 mg/kg, route intravenous; conditions: in vivo, 72 h
[24] = Drug level in epithelial lining fluid of healthy human undergoing fiber-optic bronchoscopy at 10 mg/kg, iv once daily for 3 days measured at 8 hrs after start of infusion by validated liquid chromatography; assay type: ADME, organism-based; design: dose 10 mg/kg, route intravenous; conditions: read-out: Drug uptake
[25] = Cmax in healthy human at 10 mg/kg, iv once daily for 3 days measured at 24 after start of infusion; assay type: ADME, organism-based; design: dose 10 mg/kg, route intravenous; conditions: in vivo; method in brief: as §4
Streptococcus pneumoniae [26] = test: Antibacterial activity against […] Streptococcus pneumoniae; assay type: functional; method in brief: as §3
[27] = Drug level in epithelial lining fluid of healthy human undergoing fiber-optic bronchoscopy at 10 mg/kg, iv once daily for 3 days measured at 24 hrs after start of infusion by validated liquid chromatography; assay type: ADME, organism-based; design: dose 10 mg/kg, route intravenous; conditions: read-out: Drug uptake
[28] = Tmax in healthy human at 10 mg/kg, iv once daily for 3 days measured at 24 after start of infusion; assay type: ADME, organism-based; design: dose 10 mg/kg, route intravenous; conditions: in vivo; method in brief: as §4
[29] = Cmin in healthy human at 10 mg/kg, iv once daily for 3 days measured at 24 after start of infusion; assay type: ADME, organism-based; design: dose 10 mg/kg, route intravenous; conditions: in vivo, read-out: Cmin; method in brief: as §4
Staphylococcus aureus [30] = test: Antibacterial activity against methicillin-resistant Staphylococcus aureus; assay type: functional
[31] = Ratio of drug level in alveolar macrophage to plasma of healthy human undergoing fiber-optic bronchoscopy at 10 mg/kg, iv once daily for 3 days measured at 12 hrs after start of infusion; conditions: alveolar macrophages / plasma
Staphylococcus aureus [32] = test: Antibacterial activity against methicillin-resistant Staphylococcus aureus ATCC 33591 by CLSI broth microdilution method; assay type: functional; method in brief: as §3

For `CCCCCCCCCC(=O)N[C@@H](Cc1c[nH]c2ccccc12)C(=O)N[C@H](CC(N)=O)C(=O)N[C@@H](CC(=O)O)C(=O)N[C@@H]1C(=O)NCC(=O)N[C@@H](CCCN)C(=O)N[C@@H](CC(=O)O)C(=O)N[C@H](C)C(=O)N[C@@H](CC(=O)O)C(=O)NCC(=O)N[C@H](CO)C(=O)N[C@@H]([C@H](C)CC(=O)O)C(=O)N[C@@H](CC(=O)c2ccccc2N)C(=O)O[C@@H]1C`, the Ratio (Streptococcus pneumoniae [1]) was 128, the Activity (Streptococcus pneumoniae [2]) was “inactive” and the Activity (Staphylococcus aureus [3]) was “inactive”. For the same compound, the Ratio (Staphylococcus aureus [4]) was 32.
With `CN[C@H](CC(C)C)C(=O)N[C@H]1C(=O)N[C@@H](CC(N)=O)C(=O)N[C@H]2C(=O)N[C@H]3C(=O)N[C@H](C(=O)N[C@H](C(=O)O)c4cc(O)cc(O)c4-c4cc3ccc4O)[C@H](O)c3ccc(c(Cl)c3)Oc3cc2cc(c3O[C@@H]2O[C@H](CO)[C@@H](O)[C@H](O)[C@H]2O[C@H]2C[C@](C)(N)[C@H](O)[C@H](C)O2)Oc2ccc(cc2Cl)[C@H]1O` the Activity (Streptococcus pneumoniae [5]) was “Active” and the Activity (Staphylococcus aureus [6]) was “Active”.
With `CO/N=C(\C(=O)N[C@@H]1C(=O)N2C(C(=O)O)=C(CSc3nc(=O)c(O)nn3C)CS[C@H]12)c1csc(N)n1` the Activity (Streptococcus pneumoniae [5]) was “Active” and the Activity (Staphylococcus aureus [6]) was “Active”.
With `CCCCCCCCCCNCCN[C@@]1(C)C[C@H](O[C@H]2[C@H](Oc3c4cc5cc3Oc3ccc(cc3Cl)[C@@H](O)[C@@H](NC(=O)[C@@H](CC(C)C)NC)C(=O)N[C@@H](CC(N)=O)C(=O)N[C@H]5C(=O)N[C@H]3C(=O)N[C@H](C(=O)N[C@H](C(=O)O)c5cc(O)c(CNCP(=O)(O)O)c(O)c5-c5cc3ccc5O)[C@H](O)c3ccc(c(Cl)c3)O4)O[C@H](CO)[C@@H](O)[C@@H]2O)O[C@@H](C)[C@H]1O` [TELAVANCIN] the MIC90 (Staphylococcus aureus [7]) was 0.5 µg/mL (≈ 0.285 µM), the Activity (Homo sapiens [8]) was “Non-toxic” and the clearance [9] was 0.217 mL/min/kg. The concentration at 12 h [10] was 22900 ng/mL, the half-life [11] was 445 min and the MRT [12] was 9.42 h. The Kp at 24 h [13] was 6.67, the Activity (Streptococcus pneumoniae [5]) was “Active” and the concentration at 72 h [14] was 42000 ng/mL. For the same compound, the fraction unbound at 72 h (Homo sapiens [15]) was 0.1, the Activity (Staphylococcus aureus [6]) was “Active” and the Activity (Homo sapiens [16]) was “Non-toxic”. The AUC [17] was 45 µg/h/mL, the MIC90 (Streptococcus pneumoniae [18]) was 0.03 µg/mL (≈ 0.0171 µM) and the concentration at 8 h [19] was 19000 ng/mL. The concentration at 72 h [20] was 45000 ng/mL, the Activity (Homo sapiens [21]) was “Non-toxic” and the concentration at 24 h [22] was 7280 ng/mL. For the same compound, the fAUC (Mus musculus) was 52.3 µg/h/mL, the Activity (Homo sapiens [23]) was “Non-toxic” and the concentration at 8 h [24] was 3700 ng/mL. The Cmax [25] was 116 µg/mL, the MIC90 (Streptococcus pneumoniae [26]) was 0.03 µg/mL (≈ 0.0171 µM) and the concentration at 24 h [27] was 900 ng/mL. The Tmax [28] was 1 h, the concentration at 72 h [29] was 8110 ng/mL and the MIC90 (Staphylococcus aureus [30]) was 0.5 µg/mL (≈ 0.285 µM). The Kp at 12 h [31] was 1.93 and the Activity (Staphylococcus aureus [32]) was 0.5 µg/mL.
